# Results gathered from unrelated publications.
# Each line is one published result; the experiments were not run side by side.
# Target: Ephrin type-B receptor 1 (EPHB1, Homo sapiens, UniProt P54762)
# One construct used (P54762 18-984): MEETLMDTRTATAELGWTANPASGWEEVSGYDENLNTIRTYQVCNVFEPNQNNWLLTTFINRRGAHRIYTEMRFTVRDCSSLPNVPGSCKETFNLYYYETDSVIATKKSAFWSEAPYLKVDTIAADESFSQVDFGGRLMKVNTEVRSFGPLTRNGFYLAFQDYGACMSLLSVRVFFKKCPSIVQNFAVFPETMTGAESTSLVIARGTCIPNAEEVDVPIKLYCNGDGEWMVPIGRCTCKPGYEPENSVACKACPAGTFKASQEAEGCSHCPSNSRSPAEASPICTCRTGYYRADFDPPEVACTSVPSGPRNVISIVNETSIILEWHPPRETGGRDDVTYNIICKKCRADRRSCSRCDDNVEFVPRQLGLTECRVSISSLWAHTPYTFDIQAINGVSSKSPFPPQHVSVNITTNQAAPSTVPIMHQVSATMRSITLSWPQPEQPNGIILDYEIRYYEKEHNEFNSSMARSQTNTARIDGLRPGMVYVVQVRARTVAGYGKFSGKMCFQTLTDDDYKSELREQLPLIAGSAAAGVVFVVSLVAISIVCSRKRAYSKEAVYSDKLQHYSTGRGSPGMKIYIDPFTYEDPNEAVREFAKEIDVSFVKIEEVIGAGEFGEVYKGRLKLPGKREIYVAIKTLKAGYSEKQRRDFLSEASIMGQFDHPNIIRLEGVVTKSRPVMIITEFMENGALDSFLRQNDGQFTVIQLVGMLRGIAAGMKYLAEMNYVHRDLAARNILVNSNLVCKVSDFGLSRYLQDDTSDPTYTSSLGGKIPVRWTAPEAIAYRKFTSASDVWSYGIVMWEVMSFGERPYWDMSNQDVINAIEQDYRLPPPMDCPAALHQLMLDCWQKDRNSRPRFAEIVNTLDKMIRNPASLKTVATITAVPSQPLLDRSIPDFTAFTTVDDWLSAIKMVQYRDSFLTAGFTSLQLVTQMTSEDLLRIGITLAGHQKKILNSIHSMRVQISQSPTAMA
Structure (SMILES),assay,setting,endpoint,result
Cc1nn(C)cc1-c1nc2c(N3CCN(Cc4ccc(Cl)cc4)CC3)c(Cl)cnc2[nH]1,"binding, competition with immobilised ligand",1 µM,remaining binding,100%
COc1cc(Nc2ncc(F)c(Nc3ccc4c(n3)NC(=O)C(C)(C)O4)n2)cc(OC)c1OC,"binding, competition with immobilised ligand",10 µM,inhibition,96%
COc1ncccc1-c1cnn2ccc(N3CCN(C(=O)OC(C)C)CC3)nc12,"binding, competition with immobilised ligand",1 µM,remaining binding,100%
C#Cc1n[nH]c2c(-c3cn([C@@H](C)c4ccccc4)c(=O)[nH]c3=O)cc(F)cc12,"enzyme activity, inhibitor",0.1 µM,inhibition,1.9%
Cn1cc(-c2cccc(N3CCc4c(sc5c4CC(C)(C)C5)C3=O)c2CO)cc(Nc2ccncn2)c1=O,"enzyme activity, inhibitor",1 µM,inhibition,4%
Cn1cncc1[C@](O)(COc1ccc(C#N)cc1-c1ccc(OC(F)(F)F)cc1)c1ccc(C#N)cc1,"cell-free assay, competition with immobilised ligand",1 µM,remaining binding,98%
Nc1ncc(-c2nc(N3CCOCC3)nc(N3CCOCC3)n2)c(C(F)F)n1,"cell-free assay, competition with immobilised ligand",10 µM,remaining binding,98%
O=c1[nH]c2ccccc2n1C1CCN(Cc2ccc(-c3[nH]c4cc5ncnc5cc4nc3-c3ccccc3)cc2)CC1,cell-free assay,0.5 µM,remaining signal,104%
Cn1cc(-c2cc(F)cc(N3CCn4c(cc5c4CCCC5)C3=O)c2CO)cc(Nc2ccc(N3CCN(C4COC4)CC3)cn2)c1=O,"enzyme activity, inhibitor",0.1 µM,inhibition,6%
CC(C)(C)c1cc(C=C(C#N)C#N)cc(Br)c1O,"enzyme activity, inhibitor",0.5 µM,remaining activity,114%
N#CC1(c2ccccn2)CCN(Cc2cc(C(=O)O)c(=O)n3ccccc23)CC1,"cell-free assay, competition with immobilised ligand",1 µM,remaining binding,100%
C#Cc1n[nH]c2c(-c3cn(C(C)c4ccccn4)c(=O)[nH]c3=O)cc(F)cc12 (stereo not drawn),"enzyme activity, inhibitor",1 µM,inhibition,4.9%
